From ChEMBL document CHEMBL1255524, “Identification of 2,3,6-trisubstituted quinoxaline derivatives as a Wnt2/β-catenin pathway inhibitor in non-small-cell lung cancer cell lines” (Bioorg Med Chem Lett, 2010)
pIC50: −log10 of the molar value. Activity calls are given as the source filed them. The rule behind the calls is not given here.

Experiments:
[1] = Inhibition of […] signaling in human H460 cells assessed as inhibition of cell proliferation after 24 hrs by MTT assay; type: cell-based
[2] = system: A549; assay: Reduction of beta-casein expression level in cytosolic fraction of human A549 cells expressing Wnt2 by Western blotting; type: functional, cell-based
[3] = Inhibition of […] signaling in human A549 cells assessed as inhibition of cell proliferation after 24 hrs by MTT assay; conditions: A549, 24 h
[4] = Inhibition of […] signaling in human A549 cells assessed as inhibition of cell proliferation at 15% of IC50 concentration after 24 to 48 hrs by MTT assay; type: cell-based
[5] = system: A549; assay: Reduction of beta-casein expression level in human A549 cells expressing Wnt2 by Western blotting; type: functional, cell-based
[6] = system: A549; assay: Reduction of beta-casein expression level in nuclear fraction of human A549 cells expressing Wnt2 by Western blotting; type: functional, cell-based
[7] = target: T1, Protein Wnt-2 (Homo sapiens) (UniProt P09544); assay: Inhibition of Wnt2 signaling pathway in human A549 cells assessed as inhibition of beta-casein-mediated Tcf/Lef transcriptional activity after 24 hrs by dual luciferase reporter gene assay relative to control; type: cell-based; design: concentration or dose not given beside the values; conditions: concentration not given here
T1 sequence (whole entry): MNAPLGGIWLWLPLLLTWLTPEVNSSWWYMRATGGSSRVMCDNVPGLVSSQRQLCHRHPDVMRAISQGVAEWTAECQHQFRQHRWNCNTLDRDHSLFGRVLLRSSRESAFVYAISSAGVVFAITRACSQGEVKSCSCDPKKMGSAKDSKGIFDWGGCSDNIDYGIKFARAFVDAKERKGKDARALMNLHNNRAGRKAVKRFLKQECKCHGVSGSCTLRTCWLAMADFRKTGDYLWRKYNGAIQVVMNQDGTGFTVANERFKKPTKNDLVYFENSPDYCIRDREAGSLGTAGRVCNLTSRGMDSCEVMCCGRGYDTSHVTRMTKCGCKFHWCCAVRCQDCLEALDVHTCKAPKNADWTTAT
Method in brief: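 A549/Wnt2 cells (4 × 10⁴) transiently co-transfected with 1 lg pSuperTopflash (eight Tcf sites upstream of firefly luciferase) or pSuperFopflash (mutated Tcf sites, negative control) plus 15 ng pRL-TK. Compounds applied at the proliferation IC₅₀, 37 °C, 24 h. Lysed; firefly and Renilla read by dual-luciferase. Firefly/Renilla ratio, triplicates, mean ± SEM, relative to untreated cells.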

[8] = Inhibition of […] signaling in human A549 cells assessed as inhibition of cell proliferation at 30% of IC50 concentration after 24 to 48 hrs by MTT assay; type: cell-based
[9] = Inhibition of […] signaling in human A549 cells assessed as inhibition of cell proliferation after 24 to 48 hrs by MTT assay; type: cell-based
Method in brief: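 MTS proliferation assay in A549/Wnt2 cells. Cells seeded at 5 × 10³ per well and left about 24 h to attach. Compounds added at various concentrations; growth read at 24 and 48 h after treatment. MTS reagent for 30 min at 37 °C in CO₂, then absorbance at 490 nm.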

[10] = target: T1, Protein Wnt-2 (Homo sapiens); assay: Inhibition of Wnt2 signaling pathway in human H460 cells assessed as inhibition of beta-casein-mediated Tcf/Lef transcriptional activity IC50 concentration after 24 hrs by dual luciferase reporter gene assay relative to control; type: cell-based
Method in brief: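 H460/Wnt2 cells transiently co-transfected with SuperTopflash and pRL-TK Renilla control. Compounds given at the A549 proliferation IC₅₀, 37 °C, 24 h. Dual firefly/Renilla luciferase read-out as normalized ratio, triplicates, mean ± SEM, versus untreated cells.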

Row | pIC50 [3] | inhibition [7] [%] | inhibition [10] [%] | SMILES | inhibition [1] | Activity [2] | inhibition [4] | Activity [5] | Activity [6] | inhibition [8] | inhibition [9]
1 | 5.75 |  |  | CCN(CC)CCOc1nc2cc(NC(=O)c3ccc(C)cc3)ccc2nc1C#Cc1ccc(OC)cc1C | Active | Active | Active | Active | Active |  | 
2 | 5.42 | 30 |  | CN(C)c1ccc(C#Cc2nc3cc(F)ccc3nc2OCCCN2CCCCC2)cc1 | Active | Active | Active | Active | Active |  | 
3 | 6.12 | 30 |  | CN(C)CCOc1nc2ccccc2nc1C#Cc1ccccc1 | Active | Active | Active | Active | Active |  | 
4 | 5.30 | 30 |  | COc1nc2ccc(NC(=O)Nc3ccc(C(C)(C)C)cc3)cc2nc1NCCN1CCCCC1 | Active | Active | Active | Active | Active | Active | 
5 | 5.88 |  |  | Cc1ccc(C#Cc2nc3ccccc3nc2OCCN2CCCC2)cc1 | Active | Active | Active | Active | Active |  | 
6 | 5.32 | 30 |  | Cc1ccc(C#Cc2nc3ccc(NC(=O)N4CCN(c5ccccn5)CC4)cc3nc2OCCN2CCCC2)cc1 | Active | Active | Active | Active | Active |  | Dose-dependent effect
7 | 5.42 | > 80 | > 80 | CN1CCC[C@H]1COc1nc2ccc(N)cc2nc1C#Cc1ccccc1 | Active | Active | Active | Active | Active |  | 
8 | 5.79 | 30 |  | Cc1cccc(C#Cc2nc3ccccc3nc2OCCCN2CCCCC2)c1 | Active | Active | Active | Active | Active |  | 
9 | 5.45 |  |  | COc1cccc(C#Cc2nc3ccc(NC(=O)c4ccc(F)cc4)cc3nc2OC2CCN(C)CC2)c1 | Active | Active | Active | Active | Active |  | 
10 | 5.72 |  |  | COc1cccc2nc(OCCN3CCCC3)c(C#Cc3ccccc3)nc12 | Active | Active | Active | Active | Active |  | Dose-dependent effect
11 | 5.10 | > 80 |  | CCN(CC)CCOc1nc2cc(NC(=O)N(C)Cc3ccc(F)cc3)ccc2nc1C#Cc1ccc(N(C)C)cc1 | Active | Active | Active | Active | Active |  | 
12 | 6.04 | 30 |  | Cc1ccc2nc(OCCC3CCCN3C)c(C#Cc3ccccc3)nc2c1 (stereo not given) | Active | Active | Active | Active | Active |  | Dose-dependent effect
13 | 5.63 | > 80 | > 80 | COc1ccc(C#Cc2nc3cc(F)ccc3nc2OCCOCCN(C)C)cc1 | Active | Active | Active | Active | Active | Active | 

Row | SMILES | pIC50 [3] | inhibition [7] [%] | inhibition [10] [%] | inhibition [1] | Activity [2] | inhibition [4] | Activity [5] | Activity [6] | inhibition [8] | inhibition [9]
14 | COc1c(C[C@@H](C)OC(=O)Oc2ccc(O)cc2)c2c3c(C[C@@H](C)OC(=O)c4ccccc4)c(OC)c(=O)c4c(O)cc(OC)c(c5c(OC)cc(O)c(c1=O)c52)c43 [CALPHOSTIN C] | 5.49 |  |  |  |  |  |  |  |  | 
